Compound activity deposited in PubChem BioAssay by several laboratories.
Sampled rows, rich in hits. Any-hit rate of the full collection: about 5.1%.
APP 5'UTR act: activators of APP 5'UTR luciferase reporter, primary screen, SH-SY5Y cells; activation, % at 2 µM; 190,000 tested, 1% active; AID 1276, 2008; SH-SY5Y APP 5'UTR luciferase reporter, luminescence; zero percent = DMSO vehicle wells;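 active means activation above a set limit, based on mean plus 3 SD of controls, cut at about 140% in these data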
STAT3 activator: IL-6 driven STAT3 reporter potentiators, primary screen, U3A cells, luciferase, luminescence, MLSCN library; IL-6 STAT3-luciferase reporter; 100% = signal with IL-6 EC80 alone; AID 871, 2007; 190,000 tested, 0.91% active; activation (% of control), % at 5.6 µM;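 active means activation above the screen-wide mean of compound activation plus 3 SD, cut at about 130% in these data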;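 further: 0% = background luminescence of wells with medium and substrate only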
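Test system: Human STAT1-deficient U3A cells with stable STAT3-luciferase reporter | Also added: Interleukin-6, 33 ng/mL | Timing: Compound pre-incubation 1 h before IL-6, then 6 h stimulation at 37 °C | Technique: Luciferase reporter luminescence | Read-out: Percent of IL-6-only median luminescence | Benchmarks: IL-6-only wells as 100% reference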
STAT1 blocker: STAT1 signaling inhibitors, primary screen, cell-based, HTS, luciferase reporter; NIH 3T3 STAT1-luciferase reporter, IFN-gamma, luminescence; inhibition, % at 5.5 µM; 200,000 tested, 0.35% active; AID 920, 2007;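 active means inhibition above a set limit, the mean inhibition across all tested compounds plus 3 SD, cut at about 34% in these data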;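 further: 0% = IFN-gamma with DMSO and 100% = IFN-gamma with 300 µM nifuroxazide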
NF-kB expr up: activators of NF-kB expression in neurons, primary screen, cell-based, HTS; 190,000 tested, 1.6% active; fold change at 12.5 µM; AID 1239, 2008; human neuronal cells, NF-kB reporter expression; active compounds read high; in the data active means fold change above about 3.3
STAT1 activator: STAT1 signaling activators, primary screen, cell-based, HTS, luciferase reporter | AID 932, 2007 | 200,000 tested, 2.6% active | NIH 3T3 STAT1-luciferase reporter, IFN-gamma, luminescence; 100% = IFN-gamma alone, no compound | activation (% of control), % at 5.5 µM;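 active means activation above the screen-wide mean activation plus 3 SD, cut at about 130% in these data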;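 further: raw ratio to IFN-gamma control signal so 100% means no change and 0% no light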
STAT3 blocker: IL-6 driven STAT3 reporter inhibitors, primary screen, U3A cells, luciferase, luminescence, MLSCN library; IL-6 STAT3-luciferase reporter; host cell line lacks STAT1; inhibition, % at 5.5 µM; 190,000 tested, 0.89% active; AID 862, 2007;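 active means inhibition above the mean inhibition across all screened compounds plus 3 SD, cut at about 44% in these data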;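 further: 0% = DMSO only wells and 100% = 100 µM nifuroxazide control wells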
* = called active by the depositor; · = no result shown.

SMILES | APP 5'UTR act | STAT3 activator | STAT1 blocker | NF-kB expr up | STAT1 activator | STAT3 blocker
COc1ccc(-c2cc(C(=O)Nc3ccccc3SC)no2)cc1OC | 12 | 86 | 3 | 1.2 | 97 | 21
CC(C)C1COC(c2cccc3ccccc23)=N1 (centres undefined) | 103 | 92 | -47 | 3.7* | 143* | 7
CCOc1ccccc1NC(=S)N1CCC(c2nc3ccccc3o2)CC1 | · | 98 | 5 | 0.9 | 96 | 2
CN(c1ccc(OCC(=O)N2CCOCC2)cc1)S(=O)(=O)c1ccc(Cl)cc1 | -14 | 107 | 12 | 2.1 | 88 | -7
O=C(CSc1nc(O)cc(=O)n1-c1ccccc1)Nc1ccc(Br)cn1 | -18 | 102 | -8 | 1 | 106 | 6
CCOc1ccc2nc(N3CCC(C(=O)Nc4nnc(CC)s4)CC3)sc2c1 | 33 | 105 | -35 | 1.7 | 134* | -6
CCN(CC)C(=O)c1sc2nc(-c3ccc(OC)cc3)cn2c1C | 117 | 97 | -47 | 2.9 | 143* | 9
CN1C(=O)/C(=C\C=C2/CCCN2C)N(C)C1=S | 11 | 97 | -31 | 5.7* | 128 | 5
CCOP(=O)(OCC)C(Nc1cccc(C(F)(F)F)c1)c1ccc(Br)cc1 (centres undefined) | 6 | 110 | 2 | 0.86 | 98 | -10
Fc1cccc(-c2cc3nc4c(c(NCc5ccco5)n3n2)CCCC4)c1 | 166* | 92 | -48 | 4.6* | 143* | 15
CCn1cnc2cc(NC(=O)c3ccco3)ccc21 | 53 | 98 | -33 | 2.9 | 135* | 6
COc1cccc(-c2cc(C(F)(F)F)n3nc(N)nc3n2)c1 | -10 | 94 | 4 | 1.2 | 99 | 10
CC(C)(C=O)C1=CC(=O)c2ccccc2C1=O | -81 | 139* | 14 | 0.97 | 88 | -43
CCN=C1SC(CC(=O)NCc2ccccc2)C(=O)N1CC (centres undefined) | -1 | 104 | -2 | 1.1 | 100 | -1
CCn1ccnc1[C@@H]1C[C@H]2CN(c3ccccc3OC)C(=O)[C@]23CCCN13 | 11 | 105 | 9 | 1.1 | 91 | -1
CC(C)(C)CC(=O)Nc1nnc(-c2cccs2)s1 | 38 | 112 | -44 | 2.1 | 140* | -10
COCCNC(=S)NNc1ccccc1[N+](=O)[O-] | 42 | 136* | -4 | 1.1 | 102 | -41
C/C(=N\Nc1nccnc1Cl)c1ccc(F)cc1 | 93 | 96 | -39 | 0.87 | 134* | 7
Nc1[nH]c(N=NC(=O)c2ccccc2)c2ccccc12 | 132 | 99 | -47 | 3.4* | 142* | -1
O=C(NC(=S)Nc1ccc2cn[nH]c2c1)c1ccccc1 | 44 | 113 | -53 | 1 | 148* | -8
O=C(CCc1nnc(-c2ccsc2)o1)N1CCCCC1CCn1ccnc1 (centres undefined) | 25 | 94 | 5 | 1.3 | 96 | 8
COc1ccc(S(=O)(=O)Nc2ccccc2C(N)=O)cc1OC | 11 | 89 | -2 | 1.1 | 101 | 22
CCOC(=O)c1nn(-c2ccc(C)cc2)cc1O | 137* | 88 | -9 | 4.1* | 108 | 19
NS(=O)(=O)c1ccc(CNC(=S)NC2CCCC2)cc1 | 7 | 100 | -1 | 1 | 100 | 7
Cc1cccc2nc(CSc3ncccc3C(=O)O)cn12 | 12 | 97 | 2 | 0.87 | 98 | 4
SMILES | APP 5'UTR act | STAT3 activator | STAT1 blocker | NF-kB expr up | STAT1 activator | STAT3 blocker
CN(/N=C/c1ccc([N+](=O)[O-])o1)c1ccccc1 | 20 | 87 | -37 | 1.6 | 135* | 20
O=C(CCCc1cccs1)Nc1nc2c(s1)CCCC2 | 52 | 133* | -7 | 2.2 | 106 | -36
Cc1cc(OCC(F)(F)C(F)(F)C(F)(F)C(F)F)nc(N)n1 | 26 | 113 | -23 | 1 | 120 | -16
S=C(NCCCn1ccnc1)NC1CCCCC1 | 6 | 91 | 4 | 1.2 | 96 | 14
COC(=O)c1ccc(COC(=O)Cc2n[nH]c(=O)c3ccccc23)cc1 | 2 | 93 | 13 | 1.3 | 87 | 11
COc1ccc(/C=N/NC(=O)CNC(=O)C2COc3ccccc3O2)cc1OC (centres undefined) | -6 | 96 | 1 | 0.84 | 98 | 6
CC(=O)NC1=NN(C(C)=O)C(c2ccc(C)cc2)S1 (centres undefined) | 15 | 102 | 1 | 1.3 | 98 | 1
O=C(CSC1=NCCS1)N1CCc2ccccc21 | 85 | 108 | -29 | 3.5* | 127 | -4
Cc1cc(C(=O)OCc2nc3ccccc3s2)c(C)o1 | 38 | 97 | -36 | 2 | 132* | 12
COc1cc(OC)c(NC(=O)c2ccco2)cc1Cl | 13 | 96 | -20 | 0.86 | 118 | 8
O=C1/C(=C/c2c[nH]c3ccccc23)CCC/C1=C\c1c[nH]c2ccccc12 | 19 | 90 | -11 | 1 | 110 | 12
Cc1occc1C(=O)N/N=C/c1ccccn1 | -2 | 104 | -24 | 1.4 | 120 | -2
Cc1cccc(N2CC(=O)N(c3cccc(C)c3)CC2=O)c1 | 11 | 103 | 5 | 1.5 | 96 | 2
CNC(=O)/C(C#N)=C/c1ccc(-c2ccc(Cl)cc2)o1 | 58 | 94 | -44 | 1.9 | 142* | 10
CC(=O)Nc1ccc(C2Nc3ccccc3C(=O)N2C2CCCCC2)cc1 (centres undefined) | 6 | 104 | -5 | 3.4* | 104 | 0
Fc1cccc(F)c1CSc1nc2ccccc2[nH]1 | 156* | 89 | -48 | 7.2* | 145* | 11
O=C1OC(Nc2cc(Br)cc3cccnc23)c2ccccc21 (centres undefined) | 12 | 133* | 5 | 0.86 | 95 | -39
CCCCC(CC)C(=O)N1CCN(C(=O)c2ccco2)CC1 (centres undefined) | -16 | 95 | 0 | 1.5 | 100 | 14
COc1ccc(NS(=O)(=O)c2ccc(O)c(NC(=O)c3ccc(S(=O)(=O)N4CCCCCC4)cc3)c2)cc1 | 12 | 96 | 4 | 1.1 | 96 | 3
O=C(NC(=S)Nc1ccc2c(c1)OCO2)c1ccccc1 | 170* | 96 | -51 | 7.3* | 146* | 15
Cc1ccc(NCc2ccc(O)c3ncccc23)cc1C | 15 | 135* | -5 | 0.99 | 103 | -39
O=C(CN1C(=O)S/C(=C\C=C\c2ccccc2)C1=O)Nc1cccc(O)c1 | 16 | 109 | -33 | 3.4* | 130* | -7
O=C(Oc1cccc(Oc2ccccc2)c1)N1CCOCC1 | 0 | 96 | -7 | 1.1 | 106 | 9
C/C(=C\C(=O)N1CCc2ccccc21)C(=O)O | -11 | 118 | 6 | 1.1 | 94 | -13
Cc1ccc(CNC(=O)c2ccc3c(c2)NC(=O)C(N2CCOCC2)S3)cc1 (centres undefined) | 6 | 133* | 11 | 0.86 | 91 | -33
